According to ChEMBL document CHEMBL1142080, “In vitro activities of amphotericin B, caspofungin, itraconazole, posaconazole, and voriconazole against 45 clinical isolates of zygomycetes: comparison of CLSI M38-A, Sensititre YeastOne, and the Etest” (2007):
≈ marks a conversion by molar mass, not a printed value.

Columns and labels:
Assay type in all cases: functional
Absidia [1] = experiment: Antifungal activity against Absidia spp after 24 hrs
How it was run: (§1)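 Broth microdilution per CLSI M38-A, with plates incubated at 35°C and read at 24 and 48 h. Final well concentrations were 0.03 to 16 µg/ml for four agents and 0.250 to 256 µg/ml for the echinocandin. The MIC was the lowest concentration giving complete growth inhibition (MIC-0). For the echinocandin, the MEC was also read as the lowest concentration showing abnormal growth. QC strains were A. flavus ATCC 204304 and A. fumigatus ATCC 204305.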

Absidia [2] = experiment: Antifungal activity against Absidia spp after 48 hrs; how it was run: as §1
Cunninghamella [3] = experiment: Antifungal activity against Cunninghamella spp after 24 hrs; how it was run: as §1
Cunninghamella [4] = experiment: Antifungal activity against Cunninghamella spp after 48 hrs; how it was run: as §1
Mucor [5] = experiment: Antifungal activity against Mucor spp after 24 hrs; how it was run: as §1
Mucor [6] = experiment: Antifungal activity against Mucor spp after 48 hrs; how it was run: as §1
Rhizomucor [7] = experiment: Antifungal activity against Rhizomucor spp after 24 hrs; how it was run: as §1
Rhizomucor [8] = experiment: Antifungal activity against Rhizomucor spp after 48 hrs; how it was run: as §1
Rhizopus [9] = experiment: Antifungal activity against Rhizopus spp after 24 hrs; how it was run: as §1
Rhizopus [10] = experiment: Antifungal activity against Rhizopus spp after 48 hrs; how it was run: as §1
Syncephalastrum [11] = experiment: Antifungal activity against Syncephalastrum spp after 24 hrs; how it was run: as §1
Syncephalastrum [12] = experiment: Antifungal activity against Syncephalastrum spp after 48 hrs; how it was run: as §1

| Structure (SMILES) | MIC50 (Absidia [1]) [µg/mL] | MIC90 (Absidia [1]) [µg/mL] | MIC50 (Absidia [2]) [µg/mL] | MIC90 (Absidia [2]) [µg/mL] | MIC50 (Cunninghamella [3]) [µg/mL] | MIC90 (Cunninghamella [3]) [µg/mL] | MIC50 (Cunninghamella [4]) [µg/mL] | MIC90 (Cunninghamella [4]) [µg/mL] | MIC50 (Mucor [5]) [µg/mL] | MIC90 (Mucor [5]) [µg/mL] | MIC50 (Mucor [6]) [µg/mL] | MIC90 (Mucor [6]) [µg/mL] | MIC50 (Rhizomucor [7]) [µg/mL] | MIC90 (Rhizomucor [7]) [µg/mL] | MIC50 (Rhizomucor [8]) [µg/mL] | MIC90 (Rhizomucor [8]) [µg/mL] | MIC50 (Rhizopus [9]) [µg/mL] | MIC90 (Rhizopus [9]) [µg/mL] | MIC50 (Rhizopus [10]) [µg/mL] | MIC90 (Rhizopus [10]) [µg/mL] | other results |
| --- | --- | --- | --- | --- | --- | --- | --- | --- | --- | --- | --- | --- | --- | --- | --- | --- | --- | --- | --- | --- | --- |
| C[C@@H](c1ncncc1F)[C@](O)(Cn1cncn1)c1ccc(F)cc1F [VORICONAZOLE] | > 16 | > 16 | > 16 | > 16 | > 16 | > 16 | > 16 | > 16 | > 16 | > 16 | > 16 | > 16 | 16 (≈ 45.8 µM) | 16 (≈ 45.8 µM) | > 16 | > 16 | 16 (≈ 45.8 µM) | 16 (≈ 45.8 µM) | 16 (≈ 45.8 µM) | > 16 | MIC50 (Syncephalastrum [11]): 4 µg/mL (≈ 11.5 µM); MIC90 (Syncephalastrum [11]): > 16 µg/mL; MIC50 (Syncephalastrum [12]): > 16 µg/mL; MIC90 (Syncephalastrum [12]): > 16 µg/mL |
| CC[C@@H]([C@H](C)O)n1ncn(-c2ccc(N3CCN(c4ccc(OC[C@@H]5CO[C@@](Cn6cncn6)(c6ccc(F)cc6F)C5)cc4)CC3)cc2)c1=O [POSACONAZOLE] | 0.5 (≈ 0.713 µM) | 1 (≈ 1.43 µM) | 0.5 (≈ 0.713 µM) | > 16 | 0.5 (≈ 0.713 µM) | 0.5 (≈ 0.713 µM) | 0.5 (≈ 0.713 µM) | 0.5 (≈ 0.713 µM) | 0.5 (≈ 0.713 µM) | 2 (≈ 2.85 µM) | 0.5 (≈ 0.713 µM) | 2 (≈ 2.85 µM) | 0.5 (≈ 0.713 µM) | 0.5 (≈ 0.713 µM) | 2 (≈ 2.85 µM) | 2 (≈ 2.85 µM) | 0.5 (≈ 0.713 µM) | 0.5 (≈ 0.713 µM) | 0.5 (≈ 0.713 µM) | 1 (≈ 1.43 µM) | MIC50 (Syncephalastrum [11]): 0.25 µg/mL (≈ 0.357 µM); MIC90 (Syncephalastrum [11]): 0.5 µg/mL (≈ 0.713 µM); MIC50 (Syncephalastrum [12]): 0.5 µg/mL (≈ 0.713 µM); MIC90 (Syncephalastrum [12]): 0.5 µg/mL (≈ 0.713 µM) |

More lines, main results first:

| MIC50 (Absidia [1]) [µg/mL] | MIC90 (Absidia [1]) [µg/mL] | MIC50 (Absidia [2]) [µg/mL] | MIC90 (Absidia [2]) [µg/mL] | MIC50 (Cunninghamella [3]) [µg/mL] | MIC90 (Cunninghamella [3]) [µg/mL] | MIC50 (Cunninghamella [4]) [µg/mL] | MIC90 (Cunninghamella [4]) [µg/mL] | MIC50 (Mucor [5]) [µg/mL] | MIC90 (Mucor [5]) [µg/mL] | MIC50 (Mucor [6]) [µg/mL] | MIC90 (Mucor [6]) [µg/mL] | MIC50 (Rhizomucor [7]) [µg/mL] | MIC90 (Rhizomucor [7]) [µg/mL] | MIC50 (Rhizomucor [8]) [µg/mL] | MIC90 (Rhizomucor [8]) [µg/mL] | MIC50 (Rhizopus [9]) [µg/mL] | MIC90 (Rhizopus [9]) [µg/mL] | MIC50 (Rhizopus [10]) [µg/mL] | MIC90 (Rhizopus [10]) [µg/mL] | Structure (SMILES) | other results |
| --- | --- | --- | --- | --- | --- | --- | --- | --- | --- | --- | --- | --- | --- | --- | --- | --- | --- | --- | --- | --- | --- |
| 1 (≈ 1.42 µM) | > 16 | 1 (≈ 1.42 µM) | > 16 | 1 (≈ 1.42 µM) | 4 (≈ 5.67 µM) | 1 (≈ 1.42 µM) | 4 (≈ 5.67 µM) | 1 (≈ 1.42 µM) | > 16 | 4 (≈ 5.67 µM) | > 16 | 2 (≈ 2.83 µM) | 2 (≈ 2.83 µM) | > 16 | > 16 | 1 (≈ 1.42 µM) | > 16 | 4 (≈ 5.67 µM) | > 16 | CCC(C)n1ncn(-c2ccc(N3CCN(c4ccc(OCC5COC(Cn6cncn6)(c6ccc(Cl)cc6Cl)O5)cc4)CC3)cc2)c1=O (stereo unspecified) [ITRACONAZOLE] | MIC50 (Syncephalastrum [11]): 1 µg/mL (≈ 1.42 µM); MIC90 (Syncephalastrum [11]): 1 µg/mL (≈ 1.42 µM); MIC50 (Syncephalastrum [12]): 1 µg/mL (≈ 1.42 µM); MIC90 (Syncephalastrum [12]): 8 µg/mL (≈ 11.3 µM) |
| 256 (≈ 234 µM) | > 256 | > 256 | > 256 | 256 (≈ 234 µM) | > 256 | 256 (≈ 234 µM) | > 256 | 256 (≈ 234 µM) | > 256 | > 256 | > 256 | 256 (≈ 234 µM) | 256 (≈ 234 µM) | > 256 | > 256 | > 256 | > 256 | > 256 | > 256 | CC[C@H](C)C[C@H](C)CCCCCCCCC(=O)N[C@H]1C[C@@H](O)[C@@H](NCCN)NC(=O)[C@@H]2[C@@H](O)CCN2C(=O)[C@H]([C@H](O)CCN)NC(=O)[C@H]([C@H](O)[C@@H](O)c2ccc(O)cc2)NC(=O)[C@@H]2C[C@@H](O)CN2C(=O)[C@H]([C@@H](C)O)NC1=O [CASPOFUNGIN] | minimal effective concentration (Absidia [1]; read-out: MEC): 64 µg/mL; minimal effective concentration (Absidia [2]; read-out: MEC): 256 µg/mL; minimal effective concentration (Cunninghamella [3]; read-out: MEC): 128 µg/mL; minimal effective concentration (Cunninghamella [4]; read-out: MEC): 128 µg/mL; minimal effective concentration (Mucor [5]; read-out: MEC): 128 µg/mL; minimal effective concentration (Rhizomucor [7]; read-out: MEC): 32 µg/mL; minimal effective concentration (Rhizomucor [8]; read-out: MEC): 64 µg/mL; minimal effective concentration (Rhizopus [9]; read-out: MEC): 128 µg/mL; minimal effective concentration (Rhizopus [10]; read-out: MEC): 256 µg/mL; MIC50 (Syncephalastrum [11]): 256 µg/mL (≈ 234 µM); MIC90 (Syncephalastrum [11]): > 256 µg/mL; minimal effective concentration (Syncephalastrum [11]; read-out: MEC): 8 µg/mL; MIC50 (Syncephalastrum [12]): 256 µg/mL (≈ 234 µM); MIC90 (Syncephalastrum [12]): > 256 µg/mL; minimal effective concentration (Syncephalastrum [12]; read-out: MEC): > 256 µg/mL |
| 1 (≈ 1.08 µM) | 4 (≈ 4.33 µM) | 0.5 (≈ 0.541 µM) | 4 (≈ 4.33 µM) | 2 (≈ 2.16 µM) | 4 (≈ 4.33 µM) | 2 (≈ 2.16 µM) | > 16 | 1 (≈ 1.08 µM) | 1 (≈ 1.08 µM) | 1 (≈ 1.08 µM) | 2 (≈ 2.16 µM) | 1 (≈ 1.08 µM) | 1 (≈ 1.08 µM) | 1 (≈ 1.08 µM) | 1 (≈ 1.08 µM) | 1 (≈ 1.08 µM) | 2 (≈ 2.16 µM) | 1 (≈ 1.08 µM) | 2 (≈ 2.16 µM) | C[C@@H]1[C@H](O)[C@@H](C)/C=C/C=C/C=C/C=C/C=C/C=C/C=C/[C@H](O[C@@H]2O[C@H](C)[C@@H](O)[C@H](N)[C@@H]2O)C[C@@H]2O[C@](O)(C[C@@H](O)C[C@@H](O)[C@H](O)CC[C@@H](O)C[C@@H](O)CC(=O)O[C@H]1C)C[C@H](O)[C@H]2C(=O)O [AMPHOTERICIN B] | MIC50 (Syncephalastrum [11]): 0.125 µg/mL (≈ 0.135 µM); MIC90 (Syncephalastrum [11]): 1 µg/mL (≈ 1.08 µM); MIC50 (Syncephalastrum [12]): 0.125 µg/mL (≈ 0.135 µM); MIC90 (Syncephalastrum [12]): 2 µg/mL (≈ 2.16 µM) |
